Reference: ChEMBL document CHEMBL1128216, “Rational design and synthesis of small molecule, non-oligosaccharide selectin inhibitors: (alpha-D-mannopyranosyloxy)biphenyl-substituted carboxylic acids” (J Med Chem, 1995)
Values belong to the compound of their own block, whether it stands above or below them.

Legend:
E-selectin = target: T1, E-selectin (Homo sapiens, UniProt P16581); assay: In vitro inhibition of HL60 (human leukemia) cell binding to human recombinant e-selectin.; assay type: cell-based, HL-60
T1 sequence (P16581 whole entry): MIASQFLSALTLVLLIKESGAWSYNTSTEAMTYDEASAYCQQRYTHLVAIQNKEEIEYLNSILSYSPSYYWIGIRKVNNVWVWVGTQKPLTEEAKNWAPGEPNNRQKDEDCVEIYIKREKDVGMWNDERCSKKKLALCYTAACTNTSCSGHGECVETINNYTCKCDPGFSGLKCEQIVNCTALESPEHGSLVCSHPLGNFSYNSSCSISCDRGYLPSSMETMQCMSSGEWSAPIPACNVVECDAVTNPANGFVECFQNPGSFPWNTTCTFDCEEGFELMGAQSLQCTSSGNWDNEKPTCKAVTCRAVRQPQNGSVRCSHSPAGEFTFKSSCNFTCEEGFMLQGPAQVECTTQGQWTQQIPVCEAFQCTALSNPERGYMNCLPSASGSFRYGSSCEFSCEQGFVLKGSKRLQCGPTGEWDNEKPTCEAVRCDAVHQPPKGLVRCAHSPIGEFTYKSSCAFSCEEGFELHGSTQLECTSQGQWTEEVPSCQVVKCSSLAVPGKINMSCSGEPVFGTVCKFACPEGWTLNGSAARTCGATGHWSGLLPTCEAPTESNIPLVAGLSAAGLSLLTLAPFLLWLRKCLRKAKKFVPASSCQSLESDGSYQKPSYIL
In short: (§1)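 Human E-selectin (lectin, EGF and two complement repeats) fused to mouse IgG was captured on anti-mouse IgG magnetic beads overnight at 4 °C. Wells were pre-blocked with 3% BSA/PBS. Compound in PBS was mixed with calcein-labelled HL60 cells (10⁷/mL, RPMI 1640 + 10% FCS) and beads (4 × 10⁶/mL) for 10 min at room temperature. Unbound cells were removed magnetically with two PBS washes, and bound cells were lysed in 1% NP40.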

[1] = target: T2, L-selectin (Mus musculus) (UniProt P18337); assay: In vitro inhibitory activity against sialyl Lewis X expressing HL60 cell binding to Selectin L at 8 mM concentration; assay type: cell-based; settings: HL-60
T2 sequence (whole entry): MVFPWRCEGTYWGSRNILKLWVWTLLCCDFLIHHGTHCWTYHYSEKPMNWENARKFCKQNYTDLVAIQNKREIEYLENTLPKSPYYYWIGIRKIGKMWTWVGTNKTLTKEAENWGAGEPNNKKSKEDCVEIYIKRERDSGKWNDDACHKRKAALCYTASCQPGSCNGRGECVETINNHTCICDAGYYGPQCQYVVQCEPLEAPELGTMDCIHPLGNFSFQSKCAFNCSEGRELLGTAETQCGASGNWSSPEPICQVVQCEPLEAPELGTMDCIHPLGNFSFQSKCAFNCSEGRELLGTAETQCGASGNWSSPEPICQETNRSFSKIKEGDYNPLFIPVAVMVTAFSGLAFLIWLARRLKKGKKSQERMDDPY

[2] = target: T3, P-selectin (Homo sapiens) (UniProt P16109); assay: In vitro inhibitory activity against sialyl Lewis X expressing HL60 cell binding Selectin P at 25 mM concentration; assay type: cell-based; settings: HL-60
T3 sequence (whole entry): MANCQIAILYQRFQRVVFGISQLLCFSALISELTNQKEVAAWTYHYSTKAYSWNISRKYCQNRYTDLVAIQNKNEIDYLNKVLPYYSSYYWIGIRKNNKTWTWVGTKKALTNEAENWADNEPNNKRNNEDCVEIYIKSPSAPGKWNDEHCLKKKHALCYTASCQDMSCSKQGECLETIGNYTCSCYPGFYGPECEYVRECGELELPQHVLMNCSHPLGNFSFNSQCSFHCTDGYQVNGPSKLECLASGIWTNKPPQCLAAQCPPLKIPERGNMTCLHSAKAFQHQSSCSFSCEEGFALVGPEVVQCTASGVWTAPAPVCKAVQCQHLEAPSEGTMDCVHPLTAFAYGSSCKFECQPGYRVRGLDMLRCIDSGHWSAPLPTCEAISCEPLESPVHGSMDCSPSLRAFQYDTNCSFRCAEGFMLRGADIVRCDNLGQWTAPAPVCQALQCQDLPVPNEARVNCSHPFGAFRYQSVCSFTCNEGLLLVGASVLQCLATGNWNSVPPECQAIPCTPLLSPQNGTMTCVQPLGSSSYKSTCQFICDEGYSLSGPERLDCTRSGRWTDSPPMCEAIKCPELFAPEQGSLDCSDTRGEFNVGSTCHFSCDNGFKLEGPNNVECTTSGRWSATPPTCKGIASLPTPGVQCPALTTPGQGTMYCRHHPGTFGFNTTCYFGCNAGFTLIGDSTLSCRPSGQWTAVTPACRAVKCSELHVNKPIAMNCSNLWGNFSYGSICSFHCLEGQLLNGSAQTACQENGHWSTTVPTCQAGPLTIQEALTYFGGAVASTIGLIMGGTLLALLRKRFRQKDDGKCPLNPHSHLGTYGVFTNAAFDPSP

[3] = target: T4, E-selectin (Homo sapiens) (UniProt P16581); assay: In vitro inhibitory activity against sialyl Lewis X expressing HL60 cell binding to recombinant human E-selectin at 128 mM concentration; assay type: cell-based; settings: HL-60; 18 mM; in the assay text read “18 mM” for “128 mM”; in short: as §1
T4 sequence (whole entry): T1 sequence (P16581 whole entry)

[4] = target: T2, L-selectin (Mus musculus); assay: In vitro inhibitory activity against sialyl Lewis X expressing HL60 cell binding Selectin L at 6 mM concentration; assay type: cell-based; settings: HL-60
[5] = target: T3, P-selectin (Homo sapiens); assay: In vitro inhibitory activity against sialyl Lewis X expressing HL60 cell binding Selectin P at 23 mM concentration; assay type: cell-based; settings: HL-60
[6] = target: T2, L-selectin (Mus musculus); assay: In vitro inhibitory activity against sialyl Lewis X expressing HL60 cell binding to Selectin L at 6 mM concentration; assay type: cell-based; settings: HL-60
[7] = target: T3, P-selectin (Homo sapiens); assay: In vitro inhibitory activity against sialyl Lewis X expressing HL60 cell binding Selectin P at 20 mM concentration; assay type: cell-based; settings: HL-60
[8] = target: T4, E-selectin (Homo sapiens); assay: In vitro inhibitory activity against sialyl Lewis X expressing HL60 cell binding to recombinant human E-selectin at 6 mM concentration; assay type: cell-based; settings: HL-60; in short: as §1
[9] = target: T4, E-selectin (Homo sapiens); assay: In vitro inhibitory activity against sialyl Lewis X expressing HL60 cell binding to recombinant human E-selectin at 20 mM concentration; assay type: cell-based; settings: HL-60; in short: as §1
P-selectin = target: T5, P-selectin (Homo sapiens, UniProt P16109); assay: In vitro inhibitory activity against sialyl Lewis X expressing HL60 cell binding Selectin P; assay type: cell-based, HL-60
T5 sequence (P16109 whole entry): T3 sequence (whole entry)

L-selectin = target: T6, L-selectin (Mus musculus, UniProt P18337); assay: In vitro inhibitory activity against sialyl Lewis X expressing HL60 cell binding Selectin L; assay type: cell-based, HL-60
T6 sequence (P18337 whole entry): T2 sequence (whole entry)

[10] = target: T4, E-selectin (Homo sapiens); assay: In vitro inhibitory activity against sialyl Lewis X expressing HL60 cell binding to recombinant human E-selectin at 40 mM concentration; assay type: cell-based; settings: HL-60; in short: as §1
[11] = target: T2, L-selectin (Mus musculus); assay: In vitro inhibitory activity against sialyl Lewis X expressing HL60 cell binding to Selectin L at 3 mM concentration; settings: HL-60
[12] = target: T2, L-selectin (Mus musculus); assay: In vitro inhibitory activity against sialyl Lewis X expressing HL60 cell binding to Selectin L at 7 mM concentration; assay type: cell-based; settings: HL-60
[13] = target: T2, L-selectin (Mus musculus); assay: In vitro inhibitory activity against sialyl Lewis X expressing HL60 cell binding Selectin L at 1 mM concentration; assay type: cell-based; settings: HL-60

SMILES: O=S(=O)(O)CCc1cccc(-c2ccccc2O[C@H]2O[C@H](CO)[C@@H](O)[C@@H](O)[C@@H]2O)c1
IC50 (E-selectin): 20 mM

SMILES: O=C(O)CNC(=O)c1cccc(-c2ccccc2O[C@H]2O[C@H](CO)[C@@H](O)[C@@H](O)[C@@H]2O)c1
inhibition [3]: 0%
inhibition [4]: 0%
inhibition [5]: 25%

SMILES: O=C(O)C(=O)Nc1cccc(-c2ccccc2O[C@H]2O[C@H](CO)[C@@H](O)[C@@H](O)[C@@H]2O)c1
inhibition [8]: 0%

SMILES: O=C(O)COc1cccc(-c2ccccc2O[C@H]2O[C@H](CO)[C@@H](O)[C@@H](O)[C@@H]2O)c1
IC50 (E-selectin): 4.9 mM
IC50 (P-selectin): 4.9 mM
IC50 (L-selectin): 17 mM

SMILES: CC(C(=O)O)c1cccc(-c2ccccc2O[C@H]2O[C@H](CO)[C@@H](O)[C@@H](O)[C@@H]2O)c1 (stereo in doubt; 9r) [listing 1 of 2 here]
inhibition [6]: 40%
inhibition [10]: 0%

SMILES: Cc1ccc(OCC(=O)O)cc1-c1ccccc1O[C@H]1O[C@H](CO)[C@@H](O)[C@@H](O)[C@@H]1O
IC50 (E-selectin): 20.2 mM
IC50 (P-selectin): 12 mM

SMILES: O=C(O)CCC(=O)c1ccc(-c2ccccc2O[C@H]2O[C@H](CO)[C@@H](O)[C@@H](O)[C@@H]2O)cc1
inhibition [9]: 40%
inhibition [11]: 0%
inhibition [7]: 0%

SMILES: O=C(O)c1ccc(-c2ccccc2O[C@H]2O[C@H](CO)[C@@H](O)[C@@H](O)[C@@H]2O)cc1
IC50 (E-selectin): 14.6 mM
inhibition [7]: 0%
inhibition [12]: 0%

SMILES: O=C(O)CCNC(=O)c1ccc(-c2ccccc2O[C@H]2O[C@H](CO)[C@@H](O)[C@@H](O)[C@@H]2O)cc1
IC50 (E-selectin): 36 mM
inhibition [13]: 0%

SMILES: Cc1ccc(O[C@H]2O[C@H](CO)[C@@H](O)[C@@H](O)[C@@H]2O)c(-c2cccc(OCC(=O)O)c2)c1
IC50 (E-selectin): 14 mM

Next, values leading:

IC50 (E-selectin): 20 mM
inhibition [1]: 0%
inhibition [2]: 20%
SMILES: O=C(O)COc1ccccc1-c1ccccc1O[C@H]1O[C@H](CO)[C@@H](O)[C@@H](O)[C@@H]1O

inhibition [6]: 0%
IC50 (E-selectin): 4.6 mM
inhibition [7]: 0%
SMILES: O=C(O)CNC(=O)c1ccc(-c2ccccc2O[C@H]2O[C@H](CO)[C@@H](O)[C@@H](O)[C@@H]2O)cc1

inhibition [1]: 0%
inhibition [9]: 0%
inhibition [7]: 0%
SMILES: Cc1c(OCC(=O)O)cccc1-c1ccccc1O[C@H]1O[C@H](CO)[C@@H](O)[C@@H](O)[C@@H]1O

IC50 (E-selectin): 11.5 mM
SMILES: O=C(NC(Cc1ccccc1)C(=O)O)c1ccc(-c2ccccc2O[C@H]2O[C@H](CO)[C@@H](O)[C@@H](O)[C@@H]2O)cc1 (some centres not stated)

IC50 (P-selectin): 20 mM
SMILES: CC(C(=O)O)c1cccc(-c2ccccc2O[C@H]2O[C@H](CO)[C@@H](O)[C@@H](O)[C@@H]2O)c1 (stereo in doubt; 9r) [listing 2 of 2 here]
